ChEMBL document CHEMBL1152173, “Synthesis and in vitro evaluation of the antifungal activities of dihydropyrimidinones” (2008)
Converted amounts (≈) assume the structure as drawn. The source made the active and inactive calls. The calls are words filed in the database; no cut-off is given here.

What was measured:
Trichoderma koningii [1] = experiment: Antifungal activity against Trichoderma koningii assessed as radial growth at 7% after 72 hrs by poison food technique of Flack relative to control; type: functional
Procedure, shortened: (§1)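 Acetone stock added to molten sterilized PDA to final 0.5–7%, plated in 90 mm dishes with compound-free plates as control. Each plate was inoculated with a 9 mm disc from a 4-day-old culture, incubated at 25 ± 1 °C, and colony diameter measured at 24 h intervals. % inhibition = (control − treatment)/control × 100; three replicates averaged.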

Trichoderma koningii [2] = experiment: Antifungal activity against Trichoderma koningii assessed as radial growth at 1% after 48 hrs by poison food technique of Flack relative to control; type: functional; procedure, shortened: as §1
Trichoderma koningii [3] = experiment: Antifungal activity against Trichoderma koningii assessed as radial growth at 5% after 24 hrs by poison food technique of Flack relative to control; type: functional; procedure, shortened: as §1
Aspergillus niger [4] = experiment: Antifungal activity against Aspergillus niger assessed as radial growth at 1% after 48 hrs by poison food technique of Flack relative to control; type: functional
Aspergillus niger [5] = experiment: Antifungal activity against Aspergillus niger assessed as radial growth at 7% after 48 hrs by poison food technique of Flack relative to control; type: functional
Trichoderma hamatum [6] = experiment: Antifungal activity against Trichoderma hamatum assessed as radial growth at 7% after 72 hrs by poison food technique of Flack relative to control; type: functional; procedure, shortened: as §1
Trichoderma koningii [7] = experiment: Antifungal activity against Trichoderma koningii assessed as radial growth at 5% after 72 hrs by poison food technique of Flack relative to control; type: functional; procedure, shortened: as §1
Aspergillus niger [8] = experiment: Antifungal activity against Aspergillus niger assessed as radial growth at 0.5% after 48 hrs by poison food technique of Flack relative to control; type: functional
Aspergillus niger [9] = experiment: Antifungal activity against Aspergillus niger assessed as radial growth at 5% after 48 hrs by poison food technique of Flack relative to control; type: functional
Aspergillus niger [10] = experiment: Antifungal activity against Aspergillus niger assessed as radial growth at 1% after 72 hrs by poison food technique of Flack relative to control; type: functional
Trichoderma koningii [11] = experiment: Antifungal activity against Trichoderma koningii assessed as radial growth at 0.5% after 72 hrs by poison food technique of Flack relative to control; type: functional; procedure, shortened: as §1
Aspergillus niger [12] = experiment: Antifungal activity against Aspergillus niger assessed as radial growth at 3% after 72 hrs by poison food technique of Flack relative to control; type: functional
Aspergillus niger [13] = experiment: Antifungal activity against Aspergillus niger assessed as radial growth at 5% after 72 hrs by poison food technique of Flack relative to control; type: functional
Trichoderma hamatum [14] = experiment: Antifungal activity against Trichoderma hamatum assessed as radial growth at 5% after 48 hrs by poison food technique of Flack relative to control; type: functional; procedure, shortened: as §1
Trichoderma hamatum [15] = experiment: Antifungal activity against Trichoderma hamatum assessed as radial growth at 0.5% after 48 hrs by poison food technique of Flack relative to control; type: functional
Trichoderma koningii [16] = experiment: Antifungal activity against Trichoderma koningii assessed as radial growth at 0.5% after 24 hrs by poison food technique of Flack relative to control; type: functional; procedure, shortened: as §1
Aspergillus niger [17] = experiment: Antifungal activity against Aspergillus niger assessed as radial growth at 0.5% after 72 hrs by poison food technique of Flack relative to control; type: functional
Trichoderma koningii [18] = experiment: Antifungal activity against Trichoderma koningii assessed as radial growth at 0.5% after 48 hrs by poison food technique of Flack relative to control; type: functional; procedure, shortened: as §1
Aspergillus niger [19] = experiment: Antifungal activity against Aspergillus niger assessed as radial growth at 3% after 24 hrs by poison food technique of Flack relative to control; type: functional
Trichoderma hamatum [20] = experiment: Antifungal activity against Trichoderma hamatum assessed as radial growth at 1% after 48 hrs by poison food technique of Flack relative to control; type: functional
Trichoderma hamatum [21] = experiment: Antifungal activity against Trichoderma hamatum assessed as radial growth at 7% after 24 hrs by poison food technique of Flack; type: functional, organism-based
Procedure, shortened: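 Poisoned-food method: acetone stock mixed into molten sterilized potato dextrose agar to final 0.5, 1, 3, 5 or 7%, poured into 90 mm plates. Plates were inoculated with a 9 mm mycelial disc from a 4-day-old pure culture and incubated at 25 ± 1 °C. Colony diameter (mm) was read every 24 h; mean of three replicates.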

Trichoderma koningii [22] = experiment: Antifungal activity against Trichoderma koningii assessed as radial growth at 3% after 72 hrs by poison food technique of Flack relative to control; type: functional; procedure, shortened: as §1
Trichoderma koningii [23] = experiment: Antifungal activity against Trichoderma koningii assessed as radial growth at 1% after 72 hrs by poison food technique of Flack relative to control; type: functional; procedure, shortened: as §1
Trichoderma koningii [24] = experiment: Antifungal activity against Trichoderma koningii assessed as radial growth at 7% after 24 hrs by poison food technique of Flack relative to control; type: functional; procedure, shortened: as §1
Aspergillus niger [25] = experiment: Antifungal activity against Aspergillus niger; type: functional
Trichoderma hamatum [26] = experiment: Antifungal activity against Trichoderma hamatum assessed as radial growth at 1% after 72 hrs by poison food technique of Flack relative to control; type: functional
Aspergillus niger [27] = experiment: Antifungal activity against Aspergillus niger assessed as radial growth at 3% after 48 hrs by poison food technique of Flack relative to control; type: functional
Aspergillus niger [28] = experiment: Antifungal activity against Aspergillus niger assessed as radial growth at 5% after 24 hrs by poison food technique of Flack relative to control; type: functional
Trichoderma hamatum [29] = experiment: Antifungal activity against Trichoderma hamatum assessed as radial growth at 3% after 24 hrs by poison food technique of Flack relative to control; type: functional
Trichoderma koningii [30] = experiment: Antifungal activity against Trichoderma koningii assessed as radial growth at 3% after 24 hrs by poison food technique of Flack relative to control; type: functional; procedure, shortened: as §1
Trichoderma koningii [31] = experiment: Antifungal activity against Trichoderma koningii assessed as radial growth at 7% after 48 hrs by poison food technique of Flack relative to control; type: functional; procedure, shortened: as §1
Aspergillus niger [32] = experiment: Antifungal activity against Aspergillus niger assessed as radial growth at 7% after 24 hrs by poison food technique of Flack relative to control; type: functional
Trichoderma hamatum [33] = experiment: Antifungal activity against Trichoderma hamatum assessed as radial growth at 7% after 24 hrs by poison food technique of Flack relative to control; type: functional; procedure, shortened: as §1
Trichoderma hamatum [34] = experiment: Antifungal activity against Trichoderma hamatum; type: functional
Trichoderma hamatum [35] = experiment: Antifungal activity against Trichoderma hamatum assessed as radial growth at 3% after 48 hrs by poison food technique of Flack relative to control; type: functional
Trichoderma hamatum [36] = experiment: Antifungal activity against Trichoderma hamatum assessed as radial growth at 1% after 24 hrs by poison food technique of Flack relative to control; type: functional
Trichoderma koningii [37] = experiment: Antifungal activity against Trichoderma koningii assessed as radial growth at 5% after 48 hrs by poison food technique of Flack relative to control; type: functional; procedure, shortened: as §1
Trichoderma koningii [38] = experiment: Antifungal activity against Trichoderma koningii assessed as radial growth at 3% after 48 hrs by poison food technique of Flack relative to control; type: functional; procedure, shortened: as §1
Trichoderma hamatum [39] = experiment: Antifungal activity against Trichoderma hamatum assessed as radial growth at 5% after 72 hrs by poison food technique of Flack relative to control; type: functional; procedure, shortened: as §1
Trichoderma hamatum [40] = experiment: Antifungal activity against Trichoderma hamatum assessed as radial growth at 7% after 48 hrs by poison food technique of Flack relative to control; type: functional; procedure, shortened: as §1
Trichoderma hamatum [41] = experiment: Antifungal activity against Trichoderma hamatum assessed as radial growth at 3% after 72 hrs by poison food technique of Flack relative to control; type: functional
Trichoderma hamatum [42] = experiment: Antifungal activity against Trichoderma hamatum assessed as radial growth at 0.5% after 24 hrs by poison food technique of Flack relative to control; type: functional
Trichoderma hamatum [43] = experiment: Antifungal activity against Trichoderma hamatum assessed as radial growth at 0.5% after 72 hrs by poison food technique of Flack relative to control; type: functional
Aspergillus niger [44] = experiment: Antifungal activity against Aspergillus niger assessed as radial growth at 1% after 24 hrs by poison food technique of Flack relative to control; type: functional

`CCOC(=O)C1=C(C)NC(=S)NC1c1ccc(N(C)C)cc1` (stereo not drawn) was tested, and the “inhibition (INH)” value (Trichoderma koningii [1]) was 91.1%, the “inhibition (INH)” value (Trichoderma koningii [2]) was 0% and the “inhibition (INH)” value (Trichoderma koningii [3]) was 92.3%. The “inhibition (INH)” value (Aspergillus niger [4]) was 0%, the “inhibition (INH)” value (Aspergillus niger [5]) was 100% and the “inhibition (INH)” value (Trichoderma hamatum [6]) was 97.57%. The “inhibition (INH)” value (Trichoderma koningii [7]) was 88.29%, the “inhibition (INH)” value (Aspergillus niger [8]) was 0% and the “inhibition (INH)” value (Aspergillus niger [9]) was 100%. The “inhibition (INH)” value (Aspergillus niger [10]) was 0%, the “inhibition (INH)” value (Trichoderma koningii [11]) was 0% and the “inhibition (INH)” value (Aspergillus niger [12]) was 51.98%. The “inhibition (INH)” value (Aspergillus niger [13]) was 78.39%, the “inhibition (INH)” value (Trichoderma hamatum [14]) was 100% and the “inhibition (INH)” value (Trichoderma hamatum [15]) was 5.25%. The “inhibition (INH)” value (Trichoderma koningii [16]) was 0%, the “inhibition (INH)” value (Aspergillus niger [17]) was 0% and the “inhibition (INH)” value (Trichoderma koningii [18]) was 0%. For the same molecule, the “inhibition (INH)” value (Aspergillus niger [19]) was 30%, the “inhibition (INH)” value (Trichoderma hamatum [20]) was 12.4% and the Activity (Trichoderma hamatum [21]) was “Active”. For the same molecule, the “inhibition (INH)” value (Trichoderma koningii [22]) was 15.77%, the “inhibition (INH)” value (Trichoderma koningii [23]) was 0% and the “inhibition (INH)” value (Trichoderma koningii [24]) was 100%. For the same molecule, the MIC (Aspergillus niger [25]) was 0.35 µg/mL (≈ 1.1 µM), the “inhibition (INH)” value (Trichoderma hamatum [26]) was 13.9% and the “inhibition (INH)” value (Aspergillus niger [27]) was 40%. The “inhibition (INH)” value (Aspergillus niger [28]) was 100%, the “inhibition (INH)” value (Trichoderma hamatum [29]) was 75% and the “inhibition (INH)” value (Trichoderma koningii [30]) was 41.69%. The “inhibition (INH)” value (Trichoderma koningii [31]) was 95.31%, the “inhibition (INH)” value (Aspergillus niger [32]) was 100% and the “inhibition (INH)” value (Trichoderma hamatum [33]) was 100%. For the same molecule, the MIC (Trichoderma hamatum [34]) was 0.025 µg/mL (≈ 0.0783 µM), the “inhibition (INH)” value (Trichoderma hamatum [35]) was 74.44% and the “inhibition (INH)” value (Trichoderma hamatum [36]) was 21.42%. For the same molecule, the “inhibition (INH)” value (Trichoderma koningii [37]) was 86.21%, the “inhibition (INH)” value (Trichoderma koningii [38]) was 18.75% and the “inhibition (INH)” value (Trichoderma hamatum [39]) was 96.68%. For the same molecule, the “inhibition (INH)” value (Trichoderma hamatum [40]) was 100%, the “inhibition (INH)” value (Trichoderma hamatum [41]) was 40.39% and the “inhibition (INH)” value (Trichoderma hamatum [42]) was 8.92%. For the same molecule, the “inhibition (INH)” value (Trichoderma hamatum [43]) was 8.39% and the “inhibition (INH)” value (Aspergillus niger [44]) was 13.6%.
`CCOC(=O)C1=C(C)NC(=O)NC1c1ccccc1O` (stereo not drawn) was tested, and the “inhibition (INH)” value (Trichoderma koningii [1]) was 97.31%, the “inhibition (INH)” value (Trichoderma koningii [2]) was 5.2% and the “inhibition (INH)” value (Trichoderma koningii [3]) was 79.71%. The “inhibition (INH)” value (Aspergillus niger [4]) was 17.75%, the “inhibition (INH)” value (Aspergillus niger [5]) was 100% and the “inhibition (INH)” value (Trichoderma hamatum [6]) was 96.78%. For the same molecule, the “inhibition (INH)” value (Trichoderma koningii [7]) was 55.7%, the “inhibition (INH)” value (Aspergillus niger [8]) was 34.75% and the “inhibition (INH)” value (Aspergillus niger [9]) was 65.66%. The “inhibition (INH)” value (Aspergillus niger [10]) was 16.07%, the “inhibition (INH)” value (Trichoderma koningii [11]) was 0% and the “inhibition (INH)” value (Aspergillus niger [12]) was 60.71%. The “inhibition (INH)” value (Aspergillus niger [13]) was 66.07%, the “inhibition (INH)” value (Trichoderma hamatum [14]) was 94.23% and the “inhibition (INH)” value (Trichoderma hamatum [15]) was 0%. For the same molecule, the “inhibition (INH)” value (Trichoderma koningii [16]) was 0%, the “inhibition (INH)” value (Aspergillus niger [17]) was 33.35% and the “inhibition (INH)” value (Trichoderma koningii [18]) was 0%. For the same molecule, the “inhibition (INH)” value (Aspergillus niger [19]) was 37.6%, the “inhibition (INH)” value (Trichoderma hamatum [20]) was 22.44% and the Activity (Trichoderma hamatum [21]) was “Active”. The “inhibition (INH)” value (Trichoderma koningii [22]) was 25.16%, the “inhibition (INH)” value (Trichoderma koningii [23]) was 0.67% and the “inhibition (INH)” value (Trichoderma koningii [24]) was 100%. The MIC (Aspergillus niger [25]) was 0.025 µg/mL (≈ 0.0905 µM), the “inhibition (INH)” value (Trichoderma hamatum [26]) was 15.84% and the “inhibition (INH)” value (Aspergillus niger [27]) was 64.58%. For the same molecule, the “inhibition (INH)” value (Aspergillus niger [28]) was 40%, the “inhibition (INH)” value (Trichoderma hamatum [29]) was 63.84% and the “inhibition (INH)” value (Trichoderma koningii [30]) was 50.72%. The “inhibition (INH)” value (Trichoderma koningii [31]) was 100%, the “inhibition (INH)” value (Aspergillus niger [32]) was 100% and the “inhibition (INH)” value (Trichoderma hamatum [33]) was 100%. The MIC (Trichoderma hamatum [34]) was 0.025 µg/mL (≈ 0.0905 µM), the “inhibition (INH)” value (Trichoderma hamatum [35]) was 68.75% and the “inhibition (INH)” value (Trichoderma hamatum [36]) was 21.05%. For the same molecule, the “inhibition (INH)” value (Trichoderma koningii [37]) was 70.83%, the “inhibition (INH)” value (Trichoderma koningii [38]) was 38.81% and the “inhibition (INH)” value (Trichoderma hamatum [39]) was 95.07%. The “inhibition (INH)” value (Trichoderma hamatum [40]) was 100%, the “inhibition (INH)” value (Trichoderma hamatum [41]) was 59.1% and the “inhibition (INH)” value (Trichoderma hamatum [42]) was 0%. The “inhibition (INH)” value (Trichoderma hamatum [43]) was 0% and the “inhibition (INH)” value (Aspergillus niger [44]) was 0%.
